# From ChEMBL document CHEMBL1667800, “Synthesis, DNA/RNA affinity and antitumour activity of new aromatic diamidines linked by 3,4-ethylenedioxythiophene” (Eur J Med Chem, 2011)
# Legend:
# [1] = tested on: HeLa; assay: Induction of cell cycle arrest in human HeLa assessed as accumulation at G0/G1-phase at 5x10'-5 M after 48 hrs by FACS analysis (RVb = 62.2+/-4.4%); format: functional
# [2] = tested on: NCI-H358; assay: Cytotoxicity against human NCI-H358 cells after 72 hrs by MTT assay; format: functional; details: NCI-H358, 72 h
# Outline: (§1)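 Cells were seeded at 2 × 10^4 cells/mL and attached overnight at 37 °C, 5% CO2. They were then exposed for 72 h to compounds from aqueous stocks (working solutions 10^-3–10^-6 mol dm^-3). MTT was added for 4 h at 37 °C, formazan dissolved in DMSO, and absorbance read at 570 nm. GI50 is the mean ± SD of three independent experiments run in triplicate.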
# [3] = tested on: HeLa; assay: Induction of cell cycle arrest in human HeLa assessed as accumulation at S-phase at 5x10'-5 M after 24 hrs by FACS analysis (RVb = 62.2+/-4.4%); format: functional
# [4] = tested on: HeLa; assay: Cytotoxicity against human HeLa cells after 72 hrs by MTT assay; format: functional; outline: as §1
# [5] = tested on: HeLa; assay: Induction of cell cycle arrest in human HeLa assessed as accumulation at S-phase at 5x10'-5 M after 72 hrs by FACS analysis (RVb = 62.2+/-4.4%); format: functional
# [6] = tested on: MCF7; assay: Cytotoxicity against human MCF7 cells after 72 hrs by MTT assay; format: functional; details: MCF7, 72 h; outline: as §1
# [7] = tested on: HeLa; assay: Induction of cell cycle arrest in human HeLa assessed as accumulation at S-phase at 5x10'-5 M after 48 hrs by FACS analysis (RVb = 62.2+/-4.4%); format: functional
# [8] = tested on: HeLa; assay: Induction of cell cycle arrest in human HeLa assessed as accumulation at G0/G1-phase at 5x10'-5 M after 72 hrs by FACS analysis (RVb = 62.2+/-4.4%); format: functional
# [9] = tested on: Caco-2; assay: Cytotoxicity against human Caco2 cells after 72 hrs by MTT assay; format: functional; details: Caco-2, 72 h; outline: as §1
# [10] = tested on: HeLa; assay: Induction of cell cycle arrest in human HeLa assessed as accumulation at G2/M-phase at 5x10'-5 M after 72 hrs by FACS analysis (RVb = […]); format: functional
# [11] = tested on: HeLa; assay: Induction of cell cycle arrest in human HeLa assessed as accumulation at G0/G1-phase at 5x10'-5 M after 24 hrs by FACS analysis (RVb = 62.2+/-4.4%); format: functional
# [12] = tested on: MIA PaCa-2; assay: Cytotoxicity against human MIAPaCa2 cells after 72 hrs by MTT assay; format: functional; details: MIA PaCa-2, 72 h; outline: as §1
# [13] = tested on: HeLa; assay: Induction of cell cycle arrest in human HeLa assessed as accumulation at G2/M-phase at 5x10'-5 M after 48 hrs by FACS analysis (RVb = […]); format: functional
# [14] = Cytotoxicity against MDCK cells after 72 hrs by MTT assay; format: cell-based, Canis lupus familiaris; details: dog; outline: as §1
# [15] = tested on: HeLa; assay: Induction of cell cycle arrest in human HeLa assessed as accumulation at G2/M-phase at 5x10'-5 M after 24 hrs by FACS analysis (RVb = […]); format: functional
# [16] = tested on: AGS; assay: Cytotoxicity against human AGS cells after 72 hrs by MTT assay; format: functional; outline: as §1
# [17] = tested on: HEp-2; assay: Cytotoxicity against human Hep2 cells after 72 hrs by MTT assay; format: functional; details: HEp-2, 72 h; outline: as §1
smiles,measurement,setting,value
CN1CCN(c2ccc3[nH]c(-c4ccc5[nH]c(-c6ccc(O)cc6)nc5c4)nc3c2)CC1 [HOECHST 33258],Activity,[1],49%
same,GI50,[2],91.7 µM
same,Activity,[3],41.6%
same,GI50,[4],116 µM
same,Activity,[5],43.1%
same,GI50,[6],5.7 µM
same,Activity,[7],42.6%
same,Activity,[8],45.7%
same,GI50,[9],84 µM
same,Activity,[10],11.2%
same,Activity,[11],51.3%
same,GI50,[12],192 µM
same,Activity,[13],8.4%
same,GI50 at 72 h,[14],158 µM
same,Activity,[15],7.1%
same,GI50,[16],112 µM
same,GI50,[17],132 µM
